Article PMC7114209 (Antiviral Research, 2008)

Key:
[1] = Cell growth and viability assay; format: cell-based; conditions: human, Raji cells, CC50, cytotoxic concentration that decreased cell viability to 50% of untreated cells, MTT, mean ± S.D. of three experiments
In short: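 Raji cells (latently EBV-infected, non-producer) kept at 4–6 × 10^5 cells/ml in RPMI 1640 with 10% FCS, penicillin and streptomycin. Cells were seeded in 96-well plates and exposed to a range of test compound concentrations for 3 days. MTT was then added for 6 h at 37 °C and solubilised in 0.04 M HCl–isopropanol. Absorbance was read at 595 nm against 655 nm. CC50 is relative to the no-drug control.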

EBV DNA in Raji cells = conditions: latently infected Raji cells, not superinfected; ref Lin, 2003; cited from earlier work
EBV DNA in P3HR-1 cells = conditions: ref Lin, 2003; cited from earlier work

## CC1(C)[C@@H](O[C@H]2O[C@H](C(=O)O)[C@@H](O)[C@H](O)[C@H]2O[C@@H]2O[C@H](C(=O)O)[C@@H](O)[C@H](O)[C@H]2O)CC[C@]2(C)[C@H]3C(=O)C=C4[C@@H]5C[C@@](C)(C(=O)O)CC[C@]5(C)CC[C@@]4(C)[C@]3(C)CC[C@@H]12 [GL (18β-GL), Glycyrrhizic acid]
[1]
  CC50 at 3 days: 4.5 ± 0.16 mM
EBV DNA in Raji cells
  effect on EBV DNA: no effects
EBV DNA in P3HR-1 cells
  effect on EBV DNA: no effects
